Bioassay records from PubChem.
In the library only some 1.4% were active in any assay of this set; here they are far more common.
Rev-erbA mod = modulators of Rev-erb alpha DNA binding, primary screen, biochemical, FITC-DNA, fluorescence polarization, uHTS; 370,000 tested, 0.79% active; Rev-erbα–FITC-DNA binding, 90 min; activity, % at 10 µM; Nuclear receptor subfamily 1 group D member 1 (Homo sapiens), P20393;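 active = activity above about 14%, limit read from the data; passing the limit was not always enough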;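 also: 0% = DMSO wells with 35 nM protein and 100% = DMSO wells with 750 nM protein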
Target sequence (P20393 whole entry, looked up): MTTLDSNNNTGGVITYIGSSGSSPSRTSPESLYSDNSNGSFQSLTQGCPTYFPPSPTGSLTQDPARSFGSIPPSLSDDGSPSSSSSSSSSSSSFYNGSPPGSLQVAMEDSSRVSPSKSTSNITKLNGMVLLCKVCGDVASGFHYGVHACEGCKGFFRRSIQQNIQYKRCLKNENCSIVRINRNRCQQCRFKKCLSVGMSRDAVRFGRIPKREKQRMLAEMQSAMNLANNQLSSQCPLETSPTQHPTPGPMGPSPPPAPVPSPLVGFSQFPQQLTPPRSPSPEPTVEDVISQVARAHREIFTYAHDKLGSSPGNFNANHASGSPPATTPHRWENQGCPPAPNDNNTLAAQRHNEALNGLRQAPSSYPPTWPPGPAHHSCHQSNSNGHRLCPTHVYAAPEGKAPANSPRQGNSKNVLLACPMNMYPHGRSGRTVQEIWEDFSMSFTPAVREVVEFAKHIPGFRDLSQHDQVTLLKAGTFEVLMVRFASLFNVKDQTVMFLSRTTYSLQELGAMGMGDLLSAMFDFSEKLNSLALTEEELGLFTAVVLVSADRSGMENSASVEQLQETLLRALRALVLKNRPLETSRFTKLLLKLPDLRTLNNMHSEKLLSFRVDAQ
PG9 binder = binders of HIV-1 gp120 antibody PG9, primary screen, biochemical, TR-FRET; AID 624416, 2012; TR-FRET gp120-PG9 antibody binding; 360,000 tested, 0.43% active; HIV-1 gp120 / PG9 antibody interaction; inhibition, % at 6.7 µM; in the data active = inhibition above about 8.5%
NR2E3 ag-1 = inhibitors of NR2E3-RetCOR corepressor binding, primary screen, NR2E3 agonist project, biochemical, TR-FRET, GST-NR2E3, biotin-RetCOR | 320,000 tested, 0.12% active | 1536-well | AID 2300, 2010 | inhibition of corepressor binding, % at 4.78 µM | Photoreceptor-specific nuclear receptor (Homo sapiens), Q9Y5X4;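 active = percent inhibition above the cutoff of mean plus 3 SD of all tested compounds, set per screening campaign, cut at about 20% in these data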;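 also: 0% = DMSO wells and 100% = biotin wells as full block of FRET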
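Material: NR2E3–RetCOR corepressor complex / Incubation: Compound–protein incubation for 5 h at 4 °C / Dosing: compound at 4.8 µM, single dose / Detection: time-resolved FRET / Benchmarks: high control biotin, low control 0.6% DMSO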
NR2E3 ag-2 = NR2E3 agonists in two-hybrid cells, primary screen, cell-based, luminescence, CHO-S, Gal4-NCOR/VP16-NR2E3 | Photoreceptor-specific nuclear receptor (Homo sapiens), Q9Y5X4 | luciferase | inhibition of corepressor binding, % at 3.98 µM | 360,000 tested, 0.35% active;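 active = inhibition above the mean of all tested compounds plus 3 SD, cut at about 70% in these data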;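 also: 0% = DMSO with NR2E3 transfected cells and 100% = cells lacking NR2E3 construct; higher means lower luciferase signal from less NR2E3 corepressor binding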
Rev-erbA confirm = modulators of Rev-erb alpha DNA binding, confirmation, biochemical, FITC-DNA, fluorescence polarization, single point; 3,000 tested, 61% active; AID 1259319, 2017; shares compounds with Rev-erbA mod; activation, % at 25 µM; 90 min;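 active = activation at or above a set limit, or at least 3 SD above the negative control mean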;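 also: 0% = 35 nM protein with DMSO and 100% = 750 nM protein high control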
RORg counter = modulation of RORgamma DNA binding, dose response, counter-screen for Rev-erb alpha modulator project, biochemical, fluorescence polarization, FITC-DNA | shares compounds with Rev-erbA mod | purified RORgamma protein-FITC-DNA binding | IC50, µM | 910 tested, 8% active | AID 1259320, 2017;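 active = Compounds whose fitted half-maximal concentration for disrupting protein-DNA binding is below 10 micromolar; the record names Rev-erb in its text, so the target is in doubt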
Numbers without * were called inactive; i = inactive; · = not tested or not shown.

SMILES	Rev-erbA mod	PG9 binder	NR2E3 ag-1	NR2E3 ag-2	Rev-erbA confirm	others
CSc1nc2c([nH]1)c(=S)n(C)c(=O)n2C	-4	-4	·	33	·
COc1ccc(C2NC(=O)NC(C)=C2C(=O)OC2CCCCC2)cc1 (stereo not drawn)	-2	1	·	-24	·
CC(C)(C)OC(=O)NCc1ccccc1/C=C/S(=O)(=O)NCc1ccccc1	-2	·	·	·	·
COc1ccc(-c2cc(-c3ccc(OC)cc3)c(C#N)c(SC)n2)cc1	108*	3	2	-15	52*	RORg counter=>40
COc1ccc(-n2nc(C(=O)NCC(=O)Nc3cc(Cl)c(OC)cc3OC)c3ccccc3c2=O)cc1	53*	1	1	-6	50*	RORg counter=>40
Cc1ccc2nc(-c3cccnc3SCC(=O)N3c4ccccc4CC3C)[nH]c2c1 (stereo not drawn)	33*	-1	2	-35	20*
CC(=O)N1CCc2cc(N=NC3=C(O)CC(C)(C)CC3=O)ccc21	20*	-3	-1	-8	20*
O=C(COc1ccc2ccccc2c1Br)NC(=S)Nc1cccc(CO)c1	24*	-2	6	-9	21*
Cc1occc1C(=O)N/N=C/c1c(O)ccc2ccccc12	25*	1	3	-99	25*
O=S(=O)(c1ccc2nc(N3CCN(c4ccc(F)cc4)CC3)ccc2c1)N1CCCCC1	37*	-1	-1	-2	27*
OC(c1cc(F)cc(Cl)c1)c1ncc(-c2ccc3ccccc3c2)[nH]1 (stereo not drawn)	14*	0	·	22	-4
COc1ccc(C(=O)Nc2ccc(-c3ccc(NC(=O)c4ccc(OC)cc4)c(OC)c3)cc2OC)cc1	29*	0	0	0	5
CCOC(=O)C(CC1=CS(=O)(=O)c2ccc(Cl)cc21)(NC(C)=O)C(=O)OCC	-5	-1	·	-1	·
O=C(NCc1ccccc1)C(c1cccc2ccccc12)n1c(=O)c(-c2ccccc2)nc2ccccc21 (stereo not drawn)	24*	-1	·	·	46*	RORg counter=i
COc1ccc(CN2C/C(=C/C3=CCCCC3)N(C(=O)OCc3ccccc3)C2=N)c(OC)c1	2	·	·	·	·
CC(C)Oc1cccc(-c2n[nH]c(=S)n2N=Cc2ccc(OCc3ccccc3)cc2)c1	1	·	·	·	·
CC(C)Nc1nc(-c2ccccn2)nc(-c2ccccc2)c1C#N	8	-1	5	3	·
COc1ccc(CC(N)c2csc(Nc3ccc(S(C)(=O)=O)cc3)n2)cc1 (stereo not drawn)	1	0	·	1	·
C=CCN1C(=O)[C@H](CC(=O)N2CCCC2)[C@@]2(C(=O)OCC)CCCC=C12	-5	·	·	·	·
CCOC(=O)[C@]12CCCCC/C=C\1N(CCc1ccc(Cl)cc1)C(=O)[C@H]2CC(=O)NCc1ccccc1	3	·	·	·	·
O=S(=O)(N1CCCCC1)N1CCN(CC(O)COc2ccc3cc(Br)ccc3c2)CC1 (stereo not drawn)	100*	12*	8	1	49*	RORg counter=i
Nc1ccc2ccccc2c1N=Nc1ccccc1	23*	-3	·	-24	27*
Cc1cc(C)c(O)c(C(=O)CC2CC(=O)NC(=O)C2)c1	1	-1	·	·	·
N#Cc1ccc(-c2ccc(F)cc2)nc1SCC(=O)Nc1sc2c(c1C#N)CCC2	32*	0	2	-8	21*
Cc1ccccc1N1CCN(C(=O)CCn2nnc3ccccc32)CC1	0	·	·	·	·
SMILES	Rev-erbA mod	PG9 binder	NR2E3 ag-1	NR2E3 ag-2	Rev-erbA confirm	others
COC(=O)C1CCN(C(=O)c2cc3c(=O)n4cccc(C)c4nc3n2Cc2ccccc2)CC1	40*	-3	3	-29	23*
CC1CCN(S(=O)(=O)c2ccc3nc(N4CCN(c5ccccc5)CC4)ccc3c2)CC1	92*	1	7	·	57*	RORg counter=>40
Oc1ccc2ccccc2c1N=Nc1ccccc1F	19*	1	-2	-6	5
S=c1nc(C2CCCCC2)[nH]c2ccccc12	16*	8	18	20	13
CCN(CC)c1ccc(C=C2SC(=S)NC2=O)cc1	39*	-7	·	-6	30*	RORg counter=>40
O=S(=O)(O)c1cccc(N=Nc2c(O)ccc3ccccc23)c1	30*	-8	1	-13	6
O=C(Nc1ccc([N+](=O)[O-])cc1)OC1CCS(=O)(=O)C1 (stereo not drawn)	-6	0	·	-11	·
CCOC(=O)c1c(NC(=O)COC(=O)c2ccc(O)cc2)sc(C(=O)NC)c1C	38*	0	-1	-14	29*
CCOC(=O)[C@]12CCCC=C1N(CCc1ccc(Cl)cc1)C(=O)[C@@H]2CC(=O)NCCC(C)C	-3	·	·	·	·
O=C(Nc1ccnc(=O)[nH]1)c1sc2ccccc2c1Cl	37*	3	-1	-27	23*
COc1ccc(NC(=S)Nc2cc(S(=O)(=O)N3CCCCC3)ccc2OC)cc1	·	·	-3	·	·
CC1=C(C(=O)N(C(C)C)C(C)C)CC(CC(=O)NCCCCc2ccccc2)C(=O)N1CCCN1CCCC1=O (stereo not drawn)	-2	-3	·	-9	·
COc1cc(C(NC(=O)C(F)(F)F)C2CCCC=C2c2ccccc2)cc(OC)c1OC (stereo not drawn)	-1	·	·	·	·
Cc1cc(C)n2nc(C(=O)OCC(=O)NC3CCS(=O)(=O)C3)nc2n1 (stereo not drawn)	3	-1	·	-33	·
CN(C)c1nc(-c2cccnc2)nc(-c2ccccc2)c1C#N	37*	-2	·	-12	29*	RORg counter=>40
COc1ccc(CCn2c(O)c(C=Nc3cccc(F)c3)c(=O)[nH]c2=O)cc1OC	38*	3	-2	-18	1
CCN(C[C@H]1[C@@H](c2ccc(C3=CCCC3)cc2)[C@H](CO)N1C(=O)c1cccnc1)S(=O)(=O)c1ccccc1[N+](=O)[O-]	0	·	·	·	·
COC(=O)C[C@H]1CC[C@@H](NC(=O)Nc2cccc(OC)c2)[C@@H](CO)O1	-12	0	·	·	·
Cc1ccc(C)c(CN2C(=O)C3CCCN3c3ccc(C#N)cc32)c1 (stereo not drawn)	49*	4	2	-11	36*
Cc1cccc(NC(=O)CCc2nc3sc4c(c3c(=O)[nH]2)CCCC4)n1	-9	1	-5	14	·
Cn1c(=O)c2c(SCC(=O)Nc3ccccc3F)nc(-c3ccccc3F)nc2n(C)c1=O	26*	-1	0	-2	3
CCCNC(=O)C[C@@H]1CC[C@H]2NC[C@H](O)COC[C@@H]2O1	4	-1	·	·	·
